# ChEMBL document CHEMBL4339192, “De Novo Designed Amphipathic α-Helical Antimicrobial Peptides Incorporating Dab and Dap Residues on the Polar Face To Treat the Gram-Negative Pathogen, Acinetobacter baumannii” (J Med Chem, 2019)
# Where a SMILES comes first, the peptide text is derived from it. [ ]: non-standard residue; d: D form. Dab = NCC[C@H](N)C(=O)O; Dap = NC[C@H](N)C(=O)O
# How the values were obtained:
# Acinetobacter baumannii [1] = assay: Antibacterial activity against Acinetobacter baumannii isolate 963659 measured after 24 hrs by microtiter dilution method; format: functional; details: isolate 963659, 24 h
# Procedure, shortened: (§1)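 Broth microdilution in Mueller-Hinton (MH) medium. […] Plates were incubated 24 h at 37 °C. MIC was the lowest peptide concentration that inhibited growth, based on three sets of replicates.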
# Acinetobacter baumannii [2] = assay: Antibacterial activity against polymyxin B/colistin-resistant Acinetobacter baumannii M89949 measured after 24 hrs by microtiter dilution method; format: functional; details: M89949, 24 h; procedure, shortened: as §1
# Acinetobacter baumannii [3] = assay: Antibacterial activity against polymyxin B/colistin-resistant Acinetobacter baumannii M89955 measured after 24 hrs by microtiter dilution method; format: functional; details: M89955, 24 h; procedure, shortened: as §1
# Acinetobacter baumannii [4] = assay: Antibacterial activity against Acinetobacter baumannii isolate 1035794 measured after 24 hrs by microtiter dilution method; format: functional; details: isolate 1035794, 24 h; procedure, shortened: as §1
# Acinetobacter baumannii [5] = assay: Antibacterial activity against Acinetobacter baumannii isolate 1017395 measured after 24 hrs by microtiter dilution method; format: functional; details: isolate 1017395, 24 h; procedure, shortened: as §1
# Acinetobacter baumannii [6] = assay: Antibacterial activity against polymyxin B/colistin-resistant Acinetobacter baumannii M89953 measured after 24 hrs by microtiter dilution method; format: functional; details: M89953, 24 h; procedure, shortened: as §1
# [7] = Therapeutic index, ratio of HC50 for human RBC to MIC for polymyxin B/colistin-resistant Acinetobacter baumannii M89953; format: toxicity; details: human red blood cells, read-out: TI
# Procedure, shortened: (§2)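 T.I. = HC50/MIC. For HC50, peptide (quantified by amino acid analysis) was two-fold serially diluted over 12 concentrations up to 1000 μg/mL. It was incubated with 1% fresh human erythrocytes in PBS, pH 7.4, for 18 h at 37 °C. After 800g centrifugation, hemoglobin was read at 570 nm against water (100%) and no-peptide (0%) controls. HC50 came from a lysis-versus-concentration plot, average of 3 replicates.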
# [8] = Hemolytic activity against human RBC measured after 18 hrs by spectrophotometric method; format: ADME, cell-based, Erythrocyte; details: human red blood cells (erythrocytes)
# Procedure, shortened: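 Peptide (amount by amino acid analysis), two-fold serial dilutions at 12 concentrations up to 1000 μg/mL, with 1% human erythrocytes in PBS pH 7.4, 37 °C, 18 h. Unlysed cells removed by centrifugation (800g); hemoglobin read at 570 nm. Water-lysed cells = 100%, no-peptide cells = 0%. HC50 from plot of % lysis vs concentration (μM), average of 3 replicates.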
# [9] = Therapeutic index, ratio of HC50 for human RBC to MIC for polymyxin B/colistin-resistant Acinetobacter baumannii M89949; format: toxicity; details: human red blood cells, read-out: TI; procedure, shortened: as §2
# [10] = Therapeutic index, ratio of HC50 for human RBC to MIC for polymyxin B/colistin-resistant Acinetobacter baumannii M89941; format: toxicity; details: human red blood cells, read-out: TI; procedure, shortened: as §2
# Acinetobacter baumannii [11] = assay: Antibacterial activity against Acinetobacter baumannii isolate 1010282 measured after 24 hrs by microtiter dilution method; format: functional; details: isolate 1010282, 24 h; procedure, shortened: as §1
# Acinetobacter baumannii [12] = assay: Antibacterial activity against Acinetobacter baumannii isolate 964304 measured after 24 hrs by microtiter dilution method; format: functional; details: isolate 964304, 24 h; procedure, shortened: as §1
# Acinetobacter baumannii [13] = assay: Antibacterial activity against Acinetobacter baumannii isolate 968886 measured after 24 hrs by microtiter dilution method; format: functional; details: isolate 968886, 24 h; procedure, shortened: as §1
# Acinetobacter baumannii [14] = assay: Antibacterial activity against Acinetobacter baumannii isolate 1018887 measured after 24 hrs by microtiter dilution method; format: functional; details: isolate 1018887, 24 h; procedure, shortened: as §1
# [15] = Therapeutic index, ratio of HC50 for human RBC to MIC for polymyxin B/colistin-resistant Acinetobacter baumannii M89952; format: toxicity; details: human red blood cells, read-out: TI; procedure, shortened: as §2
# [16] = Therapeutic index, ratio of HC50 for human RBC to MIC for polymyxin B/colistin-resistant Acinetobacter baumannii M89955; format: toxicity; details: human red blood cells, read-out: TI; procedure, shortened: as §2
# [17] = Therapeutic index, ratio of HC50 for human RBC to MIC for polymyxin B/colistin-resistant Acinetobacter baumannii M89951; format: toxicity; details: human red blood cells, read-out: TI; procedure, shortened: as §2
# Acinetobacter baumannii [18] = assay: Antibacterial activity against Acinetobacter baumannii 649 measured after 24 hrs in presence of 25% human serum by microtiter dilution method; format: functional; details: Acinetobacter baumannii, 649, 24 h
# Procedure, shortened: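 Blood strain 649 was tested by MH broth microdilution with and without 25% (v/v) human serum added to the medium. The test used a final inoculum of 5 × 10^5 cfu/mL and incubation at 37 °C. The ratio is the MIC in serum over the MIC in MH alone.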
# [19] = Therapeutic index, ratio of HC50 for human RBC to MIC for polymyxin B/colistin-resistant Acinetobacter baumannii M89963; format: toxicity; details: human red blood cells, read-out: TI; procedure, shortened: as §2
# Acinetobacter baumannii [20] = assay: Antibacterial activity against polymyxin B/colistin-resistant Acinetobacter baumannii M89952 measured after 24 hrs by microtiter dilution method; format: functional; details: M89952, 24 h; procedure, shortened: as §1
# Acinetobacter baumannii [21] = assay: Antibacterial activity against Acinetobacter baumannii isolate 1007660 measured after 24 hrs by microtiter dilution method; format: functional; details: isolate 1007660, 24 h; procedure, shortened: as §1
# Acinetobacter baumannii [22] = assay: Antibacterial activity against polymyxin B/colistin-resistant Acinetobacter baumannii M89963 measured after 24 hrs by microtiter dilution method; format: functional; details: M89963, 24 h; procedure, shortened: as §1
# Acinetobacter baumannii [23] = assay: Antibacterial activity against Acinetobacter baumannii isolate 1035166 measured after 24 hrs by microtiter dilution method; format: functional; details: isolate 1035166, 24 h; procedure, shortened: as §1
# Acinetobacter baumannii [24] = assay: Antibacterial activity against Acinetobacter baumannii isolate 963618 measured after 24 hrs by microtiter dilution method; format: functional; details: isolate 963618, 24 h; procedure, shortened: as §1
# Acinetobacter baumannii [25] = assay: Antibacterial activity against Acinetobacter baumannii 649 measured after 24 hrs by microtiter dilution method; format: functional; details: Acinetobacter baumannii, 649, 24 h; procedure, shortened: as §1
# Acinetobacter baumannii [26] = assay: Antibacterial activity against Acinetobacter baumannii isolate 1021371 measured after 24 hrs by microtiter dilution method; format: functional; details: isolate 1021371, 24 h; procedure, shortened: as §1
# Acinetobacter baumannii [27] = assay: Antibacterial activity against Acinetobacter baumannii isolate 952654 measured after 24 hrs by microtiter dilution method; format: functional; details: isolate 952654, 24 h; procedure, shortened: as §1
# Acinetobacter baumannii [28] = assay: Antibacterial activity against Acinetobacter baumannii isolate 1010245 measured after 24 hrs by microtiter dilution method; format: functional; details: isolate 1010245, 24 h; procedure, shortened: as §1
# Acinetobacter baumannii [29] = assay: Antibacterial activity against Acinetobacter baumannii isolate 961997 measured after 24 hrs by microtiter dilution method; format: functional; details: isolate 961997, 24 h; procedure, shortened: as §1
# Acinetobacter baumannii [30] = assay: Antibacterial activity against Acinetobacter baumannii isolate 1002956 measured after 24 hrs by microtiter dilution method; format: functional; details: isolate 1002956, 24 h; procedure, shortened: as §1
# Acinetobacter baumannii [31] = assay: Antibacterial activity against Acinetobacter baumannii isolate 977751 measured after 24 hrs by microtiter dilution method; format: functional; details: isolate 977751, 24 h; procedure, shortened: as §1
# Acinetobacter baumannii [32] = assay: Antibacterial activity against Acinetobacter baumannii isolate 9383370 measured after 24 hrs by microtiter dilution method; format: functional; details: isolate 9383370, 24 h; procedure, shortened: as §1
# Acinetobacter baumannii [33] = assay: Antibacterial activity against Acinetobacter baumannii isolate 965463 measured after 24 hrs by microtiter dilution method; format: functional; details: isolate 965463, 24 h; procedure, shortened: as §1
# Acinetobacter baumannii [34] = assay: Antibacterial activity against Acinetobacter baumannii isolate 1001611 measured after 24 hrs by microtiter dilution method; format: functional; details: isolate 1001611, 24 h; procedure, shortened: as §1
# Acinetobacter baumannii [35] = assay: Antibacterial activity against polymyxin B/colistin-resistant Acinetobacter baumannii M89951 measured after 24 hrs by microtiter dilution method; format: functional; details: M89951, 24 h; procedure, shortened: as §1
# Acinetobacter baumannii [36] = assay: Antibacterial activity against Acinetobacter baumannii isolate 981650 measured after 24 hrs by microtiter dilution method; format: functional; details: isolate 981650, 24 h; procedure, shortened: as §1
# Acinetobacter baumannii [37] = assay: Antibacterial activity against polymyxin B/colistin-resistant Acinetobacter baumannii M89941 measured after 24 hrs by microtiter dilution method; format: functional; details: M89941, 24 h; procedure, shortened: as §1
Compound,MIC (Acinetobacter baumannii [1]) [µM],MIC (Acinetobacter baumannii [2]) [µM],MIC (Acinetobacter baumannii [3]) [µM],MIC (Acinetobacter baumannii [4]) [µM],MIC (Acinetobacter baumannii [5]) [µM],MIC (Acinetobacter baumannii [6]) [µM],selectivity ratio [7],HC50 at 18 h [8] [µM],selectivity ratio [9],selectivity ratio [10],MIC (Acinetobacter baumannii [11]) [µM],MIC (Acinetobacter baumannii [12]) [µM],MIC (Acinetobacter baumannii [13]) [µM],MIC (Acinetobacter baumannii [14]) [µM],selectivity ratio [15],selectivity ratio [16],selectivity ratio [17],MIC (Acinetobacter baumannii [18]) [µM],selectivity ratio [19],MIC (Acinetobacter baumannii [20]) [µM],further results
CC(=O)N[C@H](CCCCN)C(=O)N[C@H](CC(C)C)C(=O)N[C@@H](CN)C(=O)N[C@H](CO)C(=O)N[C@H](CC(C)C)C(=O)N[C@H](CC(C)C)C(=O)N[C@@H](CN)C(=O)N[C@@H](C(=O)N[C@H](CC(C)C)C(=O)N[C@H](CO)C(=O)N[C@@H](CN)C(=O)N[C@H](C)C(=O)N[C@H](CCCCN)C(=O)N[C@H](C)C(=O)N[C@H](C)C(=O)N[C@H](CCCCN)C(=O)N[C@H](CC(C)C)C(=O)N[C@@H](CN)C(=O)N[C@@H](C(=O)N[C@H](CC(C)C)C(=O)N[C@H](CC(C)C)C(=O)N[C@@H](CN)C(=O)N[C@H](C)C(=O)N[C@H](CC(C)C)C(=O)N[C@H](CO)C(=O)N[C@@H](CN)C(N)=O)[C@H](C)O)[C@H](C)O (Ac-[dK][dL][Dap][dS][dL][dL][Dap][dT][dL][dS][Dap][dA][dK][dA][dA][dK][dL][Dap][dT][dL][dL][Dap][dA][dL][dS][Dap]-NH2),1.5,0.8,0.8,0.8,1.5,3,> 957,> 1150,> 957,> 957,0.8,1.5,1.5,0.8,> 957,> 957,> 957,3,> 957,0.8,MIC (Acinetobacter baumannii [21]): 0.8 µM; MIC (Acinetobacter baumannii [22]): 1.5 µM; MIC (Acinetobacter baumannii [23]): 0.8 µM; MIC (Acinetobacter baumannii [24]): 0.8 µM; MIC (Acinetobacter baumannii [25]): 0.8 µM; MIC (Acinetobacter baumannii [26]): 1.5 µM; MIC (Acinetobacter baumannii [27]): 1.5 µM; MIC (Acinetobacter baumannii [28]): 0.8 µM; MIC (Acinetobacter baumannii [29]): 1.5 µM; MIC (Acinetobacter baumannii [30]): 0.8 µM; MIC (Acinetobacter baumannii [31]): 0.8 µM; MIC (Acinetobacter baumannii [32]): 0.8 µM; MIC (Acinetobacter baumannii [33]): 1.5 µM; MIC (Acinetobacter baumannii [34]): 0.4 µM; MIC (Acinetobacter baumannii [35]): 3 µM; MIC (Acinetobacter baumannii [36]): 0.8 µM; MIC (Acinetobacter baumannii [37]): 0.8 µM
CC(=O)N[C@H](CCCCN)C(=O)N[C@H](CC(C)C)C(=O)N[C@@H](CCN)C(=O)N[C@H](CO)C(=O)N[C@H](CC(C)C)C(=O)N[C@H](CC(C)C)C(=O)N[C@@H](CCN)C(=O)N[C@@H](C(=O)N[C@H](CC(C)C)C(=O)N[C@H](CO)C(=O)N[C@@H](CCN)C(=O)N[C@H](C)C(=O)N[C@H](CCCCN)C(=O)N[C@H](C)C(=O)N[C@H](C)C(=O)N[C@H](CCCCN)C(=O)N[C@H](CC(C)C)C(=O)N[C@@H](CCN)C(=O)N[C@@H](C(=O)N[C@H](CC(C)C)C(=O)N[C@H](CC(C)C)C(=O)N[C@@H](CCN)C(=O)N[C@H](C)C(=O)N[C@H](CC(C)C)C(=O)N[C@H](CO)C(=O)N[C@@H](CCN)C(N)=O)[C@H](C)O)[C@H](C)O (Ac-[dK][dL][Dab][dS][dL][dL][Dab][dT][dL][dS][Dab][dA][dK][dA][dA][dK][dL][Dab][dT][dL][dL][Dab][dA][dL][dS][Dab]-NH2),0.7,0.7,0.7,1.5,3,1.4,> 742,> 742,> 742,> 742,0.7,1.5,1.5,0.7,> 742,> 742,> 742,0.2,> 742,0.7,MIC (Acinetobacter baumannii [21]): 0.7 µM; MIC (Acinetobacter baumannii [22]): 1.4 µM; MIC (Acinetobacter baumannii [23]): 0.7 µM; MIC (Acinetobacter baumannii [24]): 0.7 µM; MIC (Acinetobacter baumannii [25]): 0.7 µM; MIC (Acinetobacter baumannii [26]): 1.5 µM; MIC (Acinetobacter baumannii [27]): 1.5 µM; MIC (Acinetobacter baumannii [28]): 0.7 µM; MIC (Acinetobacter baumannii [29]): 0.7 µM; MIC (Acinetobacter baumannii [30]): 0.7 µM; MIC (Acinetobacter baumannii [31]): 0.7 µM; MIC (Acinetobacter baumannii [32]): 0.7 µM; MIC (Acinetobacter baumannii [33]): 3 µM; MIC (Acinetobacter baumannii [34]): 0.7 µM; MIC (Acinetobacter baumannii [35]): 1.4 µM; MIC (Acinetobacter baumannii [36]): 0.7 µM; MIC (Acinetobacter baumannii [37]): 0.7 µM
